Experimental data: ChEMBL document CHEMBL1153564 (Antimicrob Agents Chemother, 2008)
≈ marks a conversion by molar mass, not a printed value. Calls of active or inactive are those of the source. The rule behind the calls is not given here. Starred links: 1 amine or outer side, 2 acyl side, 3 side chain; linkers in the order of their positions; H or OH if unused. Positions of bridges follow the written chain, without caps; N, C: chain ends. Non-standard residues stand in square brackets, D forms with d. Residues, ends and D or L forms follow the SMILES beside them. *: point of attachment. pTerphenylCO(4''-OnC5H11) = CCCCCOc1ccc(-c2ccc(-c3ccc(C(=O)*)cc3)cc2)cc1; Orn(4R-OH,5R-OH) = O=C([C@H](C[C@@H](O)[C@@H](O)N[*:3])N[*:1])[*:2]; hTyr(3S-OH,4S-OH) = N[C@H](C(=O)O)[C@H](O)[C@@H](O)c1ccc(O)cc1; Pro(3S-OH,4S-Me) = C[C@H]1CN[C@H](C(=O)O)[C@H]1O; Hyp = O=C(O)[C@@H]1C[C@@H](O)CN1

Key:
Candida albicans [1] = assay: Antifungal activity against Candida albicans K-1 infected in neutropenic ICR/Swiss mouse candidiasis model assessed as reduction of […] in kidney at 5 mg/kg, ip administered 2 hrs postinfection as single dose measured within 1 to 4 hrs post dosing by time-kill assay; format: functional, organism-based; set-up: dose 5 mg/kg
Procedure, shortened: (§1)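 Single ip dose (20, 5 or 1.25 mg/kg) given 2 h after iv infection of neutropenic mice with K-1. Three treated and three control mice were sampled at intervals over 96 h for kidney CFU. PAFE is the time for treated burden to rise 1 log10 after serum levels fall below MIC, minus the same time in controls. Free drug was taken as 1%.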

Candida tropicalis [2] = assay: Antifungal activity against Candida tropicalis 98-234 infected in neutropenic ICR/Swiss mouse candidiasis model assessed as dose required to maintain […] of 3.81 +/- 0.33 log10CFU per kidney administered intraperitoneally every 24 hrs up to 4 days measured per 24 hrs; format: functional
Nakaseomyces glabratus [3] = assay: Antifungal activity against Candida glabrata 35315 infected in neutropenic ICR/Swiss mouse candidiasis model assessed as dose required to maintain […] burden of 1.83 +/- 0.54 log10CFU per kidney administered intraperitoneally every 24 hrs up to 4 days measured per 24 hrs; format: functional
Candida albicans [4] = assay: Antifungal activity against Candida albicans K-1 infected in neutropenic ICR/Swiss mouse candidiasis model assessed as suppression of fungal regrowth at 20 mg/kg, ip administered 2 hrs postinfection as single dose by time-kill assay; format: functional, organism-based; set-up: dose 20 mg/kg; procedure, shortened: as §1
Serum = assay: Fraction unbound in Candida glabrata 5376-infected neutropenic ICR/Swiss mouse serum at 20 mg/kg, ip administered 2 hrs postinfection as single dose measured after 32 hrs; format: ADME, organism-based; set-up: dose 20 mg/kg, route intraperitoneal; conditions: in vivo
Candida albicans [5] = assay: Antifungal activity against Candida albicans K-1 infected in neutropenic ICR/Swiss mouse candidiasis model assessed as […] burden per kidney administered intraperitoneally every 16 hrs up to 4 days measured per 96 hrs; format: functional; conditions: K-1, Kidney, ip
Procedure, shortened: (§2)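 Neutropenic mice were infected iv with C. albicans K-1 2 h before therapy. Total doses of 1.25, 5, 20, 80 and 320 mg/kg/96 h were split into 1, 2, 4 or 6 ip doses (q96h, q48h, q24h, q16h), three mice per regimen. Effect is the log10 CFU/kidney relative to untreated controls at 96 h. Static and 1-log doses were taken from a Hill model fit.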

Candida albicans [6] = assay: Antifungal activity against Candida albicans K-1 infected in neutropenic ICR/Swiss mouse candidiasis model assessed as […] burden per kidney administered intraperitoneally every 24 hrs up to 4 days measured per 96 hrs; format: functional; conditions: K-1, Kidney, ip; procedure, shortened: as §2
Candida albicans [7] = assay: Antifungal activity against Candida albicans 98-17 infected in neutropenic ICR/Swiss mouse candidiasis model assessed as dose required for 1-log10 reduction in […] per kidney administered intraperitoneally every 24 hrs up to 4 days measured per 24 hrs; format: functional
Procedure, shortened: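 Neutropenic mice (cyclophosphamide sc on days −4, −1 and +2) were infected iv 2 h before therapy. Five total doses from 0.078 to 20 mg/kg/24 h were given ip q24h for 4 days, three mice per regimen. Kidney CFU were measured at the end of therapy. Static and 1-log-kill doses were derived from a Hill sigmoid dose-effect fit.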

Nakaseomyces glabratus [8] = assay: Antifungal activity against Candida glabrata 5592 infected in neutropenic ICR/Swiss mouse candidiasis model assessed as dose required for 1-log10 reduction in […] per kidney administered intraperitoneally every 24 hrs up to 4 days measured per 24 hrs; format: functional
Procedure, shortened: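 Neutropenic mouse disseminated candidiasis, with i.p. therapy starting 2 h after i.v. infection. Five total doses of 0.078–20 mg/kg/24 h were given q24h for 4 days, three mice per dose. Kidney CFU were counted at the end and compared with untreated controls. The dose giving a 1 log10 CFU/kidney reduction was derived from the sigmoid Hill dose–effect model.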

Candida albicans [9] = assay: Antifungal activity against Candida albicans 580 assessed as partial growth inhibition after 24 hrs by CLSI end point method; format: functional; conditions: Candida albicans, 580, 24 h
Procedure, shortened: (§3)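 CLSI M27-A2 broth dilution. Two end points read against the drug-free control well: partial inhibition (CLSI end point) and complete inhibition. Run in duplicate on four separate occasions; value is the mean. Drug stock in DMSO, diluted in 0.9% NaCl.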

Nakaseomyces glabratus [10] = assay: Antifungal activity against Candida glabrata 32930 assessed as partial growth inhibition after 24 hrs by CLSI end point method; format: functional; conditions: Nakaseomyces glabratus, 32930, 24 h; procedure, shortened: as §3
Nakaseomyces glabratus [11] = assay: Antifungal activity against Candida glabrata 33616 assessed as partial growth inhibition after 24 hrs by CLSI end point method; format: functional; conditions: Nakaseomyces glabratus, 33616, 24 h
Procedure, shortened: (§4)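 Two end points were read against the drug-free control well: partial growth inhibition (the CLSI end point) and complete inhibition. Run in duplicate on four separate occasions; the value is the mean. Drug stock was made in DMSO and diluted in 0.9% NaCl.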

Nakaseomyces glabratus [12] = assay: Antifungal activity against Candida glabrata 34341 assessed as partial growth inhibition after 24 hrs by CLSI end point method; format: functional; conditions: Nakaseomyces glabratus, 34341, 24 h; procedure, shortened: as §4
Nakaseomyces glabratus [13] = assay: Antifungal activity against Candida glabrata 37661 assessed as partial growth inhibition after 24 hrs by CLSI end point method; format: functional; conditions: Nakaseomyces glabratus, 37661, 24 h; procedure, shortened: as §4
Candida albicans [14] = assay: Antifungal activity against Candida albicans 98-210 assessed as complete growth inhibition after 24 hrs by CLSI end point method; format: functional; conditions: 98-210, 24 h; procedure, shortened: as §3
Candida tropicalis [15] = assay: Antifungal activity against Candida tropicalis 98-234 assessed as complete growth inhibition after 24 hrs by CLSI end point method; format: functional; conditions: 98-234, 24 h
Nakaseomyces glabratus [16] = assay: Antifungal activity against Candida glabrata 513 assessed as complete growth inhibition after 24 hrs by CLSI end point method; format: functional; conditions: Nakaseomyces glabratus, 513, 24 h; procedure, shortened: as §4
Candida albicans [17] = assay: Antifungal activity against Candida albicans 98-210 infected in neutropenic ICR/Swiss mouse candidiasis model assessed as fungal count per kidney administered 2 hrs postinfection measured up to 48 hrs; format: functional
Procedure, shortened: (§5)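 Untreated neutropenic mice infected via the tail vein (inoculum about 6.1 log10 CFU/ml, 0.1 ml). Growth is the rise in kidney CFU over 48 h. Kidneys were homogenised, serially diluted 1:10 and plated on SDA for 24 h at 35°C. Mean of three mice.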

Candida albicans [18] = assay: Antifungal activity against Candida albicans 580 infected in neutropenic ICR/Swiss mouse candidiasis model assessed as fungal count per kidney administered 2 hrs postinfection measured up to 48 hrs; format: functional; procedure, shortened: as §5
Nakaseomyces glabratus [19] = assay: Antifungal activity against Candida glabrata 5592 infected in neutropenic ICR/Swiss mouse candidiasis model assessed as fungal count per kidney administered 2 hrs postinfection measured up to 48 hrs; format: functional
Procedure, shortened: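 Female ICR/Swiss mice (23–27 g) made neutropenic with cyclophosphamide s.c. (150 mg/kg day −4, 100 mg/kg day −1, 100 mg/kg day +2). Infected by tail vein with 0.1 ml inoculum (~6.1 log10 CFU/ml). Kidneys of untreated mice were homogenised and plated on SDA for 24 h at 35°C. Growth over 48 h is given as log10 CFU/kidney.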

Nakaseomyces glabratus [20] = assay: Antifungal activity against Candida glabrata 5376 infected in neutropenic ICR/Swiss mouse candidiasis model assessed as reduction of […] in kidney at 5 mg/kg, ip administered 2 hrs postinfection as single dose measured after 96 hrs post dosing by time-kill assay; format: functional, organism-based; set-up: dose 5 mg/kg
Procedure, shortened: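 Neutropenic mice were infected i.v. and 2 h later given a single i.p. dose (1.25, 5 or 20 mg/kg). Groups of three treated and three control mice were killed at intervals over 96 h, and kidney CFU were counted on SDA (limit 100 CFU/ml). The post-antifungal effect is t − c: the time for a 1 log10 CFU/kidney increase once serum levels fall below the MIC in treated mice, minus the same time in controls.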

CCCCCOc1ccc(-c2ccc(-c3ccc(C(=O)N[C@H]4C[C@@H](O)[C@@H](O)NC(=O)[C@@H]5[C@@H](O)[C@@H](C)CN5C(=O)[C@H]([C@@H](C)O)NC(=O)[C@H]([C@H](O)[C@@H](O)c5ccc(O)cc5)NC(=O)[C@@H]5C[C@@H](O)CN5C(=O)[C@H]([C@@H](C)O)NC4=O)cc3)cc2)cc1 [ANIDULAFUNGIN] ({pTerphenylCO(4''-OnC5H11)}-[Orn(4R-OH,5R-OH)]T[Hyp][hTyr(3S-OH,4S-OH)]T[Pro(3S-OH,4S-Me)]; lactam 1-C)
Activity (Candida albicans [1]): Active
Activity (Candida tropicalis [2]): 3.81 mg/kg
Activity (Nakaseomyces glabratus [3]): 6.4 mg/kg
Activity (Candida albicans [4]): Active
Fu (Serum): 1%
ED50 (Candida albicans [5]): 8.74 mg/kg
ED50 (Candida albicans [6]): 3.5 mg/kg
Activity (Candida albicans [7]): 1.95 mg/kg
Activity (Nakaseomyces glabratus [8]): 11.8 mg/kg
MIC (Candida albicans [9]): 0.015 µg/mL (≈ 0.0132 µM)
MIC (Nakaseomyces glabratus [10]): 0.06 µg/mL (≈ 0.0526 µM)
MIC (Nakaseomyces glabratus [11]): 1 µg/mL (≈ 0.877 µM)
MIC (Nakaseomyces glabratus [12]): 0.12 µg/mL (≈ 0.105 µM)
MIC (Nakaseomyces glabratus [13]): 2 µg/mL (≈ 1.75 µM)
MIC (Candida albicans [14]): 0.06 µg/mL (≈ 0.0526 µM)
MIC (Candida tropicalis [15]): 0.12 µg/mL (≈ 0.105 µM)
MIC (Nakaseomyces glabratus [16]): 0.12 µg/mL (≈ 0.105 µM)
log10cfu (Candida albicans [17]): 3.5
log10cfu (Candida albicans [18]): 3.4
log10cfu (Nakaseomyces glabratus [19]): 2.1
Activity (Nakaseomyces glabratus [20]): Active
